Reference: paper PMC3640342 (Pharmaceutical research, 2013)
“And” between values parts separate entries of the source, which are not always exact repeats. Identical values can stand only once. Like-named read-outs stand apart in the source and are kept apart here.

Tests used:
CYP1A2 = target: T1, CYP1A2 (Homo sapiens, UniProt P05177); test: CYP phenotyping in human liver microsomes, furafylline; settings: NADPH + Furafylline
T1 sequence (P05177 1-516): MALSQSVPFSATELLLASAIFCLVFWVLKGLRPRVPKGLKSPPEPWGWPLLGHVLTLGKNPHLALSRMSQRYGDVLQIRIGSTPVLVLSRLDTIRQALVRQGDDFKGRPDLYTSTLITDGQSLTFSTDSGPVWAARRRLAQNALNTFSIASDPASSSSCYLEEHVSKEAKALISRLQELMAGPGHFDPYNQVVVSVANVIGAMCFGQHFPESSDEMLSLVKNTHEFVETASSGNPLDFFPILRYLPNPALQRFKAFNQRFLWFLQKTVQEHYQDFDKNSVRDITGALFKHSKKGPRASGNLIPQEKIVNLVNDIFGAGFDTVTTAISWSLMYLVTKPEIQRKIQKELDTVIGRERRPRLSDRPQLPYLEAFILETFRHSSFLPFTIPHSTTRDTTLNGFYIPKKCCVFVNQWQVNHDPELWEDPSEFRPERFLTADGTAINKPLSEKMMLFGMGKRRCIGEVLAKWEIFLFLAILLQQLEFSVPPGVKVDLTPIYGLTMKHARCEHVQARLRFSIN

Media solubility = assay type: physicochemical; settings: media used in the cell-based assays, 10% FBS
human liver microsomes [1] = test: Hepatic microsomal stability, human; assay type: in vitro ADME; settings: 1 μM
Summary of the method: (§1)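 Liver microsomes from mouse, rat or human (~0.5 mg/mL final) were incubated at 37°C with test compound at 1 μM final (0.6% ACN, 0.01% DMSO) in PBS pH 7.4 ± 0.05% PS80, with 1 mM NADPH or PBS.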

[2] = cell-culture media with 10% FBS, 1 μM
human plasma = settings: human plasma, 1 μM
CYP3A4 = CYP3A4 (Homo sapiens, UniProt P08684); test: CYP phenotyping in human liver microsomes, ketoconazole; settings: NADPH + Ketoconazole
[3] = mouse brain homogenate, 1 μM, corrected for dilution
CYP2C9 = CYP2C9 (Homo sapiens, UniProt P11712); test: CYP phenotyping in human liver microsomes, sulfaphenazole; settings: NADPH + Sulphaphenazol
[4] = Solubility at pH 2, pH 7.4 and in FaSSIF; assay type: physicochemical; settings: pH 7.4 (phosphate) buffer, room temperature overnight
CYP2C19 [5] = target: CYP2C19 (Homo sapiens, UniProt P33261); settings: NADPH + N-3-B
CYP2C19 [6] = settings: NADPH + N-3-B
[7] = Single-dose oral gavage PK at 10 mg/kg; assay type: in vivo, FVB mice; settings: for AUClast / Cmax: mean ± SD, n = 2
Summary of the method: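 Female FVB mice (~25 g) were dosed at 10 mg/kg by oral gavage in 20% propylene glycol, 5% ethanol, 5% labrosol and 70% PEG400. Two mice per time point were killed by CO2 at 0.25, 0.5, 1, 2, 4, 6 and 24 h. Heparinized plasma and brain (diluted five-fold in water, homogenized) were assayed by LC/MS/MS.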

CYP2D6 = CYP2D6 (Homo sapiens, UniProt P10635); test: CYP phenotyping in human liver microsomes, quinidine; settings: NADPH + Quinidine
mouse plasma = settings: 1 μM
rat liver microsomes = test: Hepatic microsomal stability, rat; assay type: in vitro ADME; settings: 1 μM
Summary of the method: as §1

[8] = Single-dose IV PK at 1 mg/kg; assay type: in vivo, FVB mice; settings: IV 1 mg/kg, plasma
Summary of the method: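 Female FVB mice (~25 g) received 1 mg/kg by tail-vein injection in 10% DMSO in PEG400/water (1:1), 10% DMSO, or 10% ethanol in PEG400/water (1:1). Two mice per time point were killed by CO2 at 5 min and 0.25, 0.5, 1, 2, 4 and 6 h, and heparinized plasma was collected. After protein precipitation, samples were assayed by LC/MS/MS, and parameters came from noncompartmental sparse-sampling analysis.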

human liver microsomes [9] = settings: for Measured Conc.: 60 min
[10] = system: PrP^Sc levels in ScN2a-cl3 cells; test: cells; assay type: cell-based, mouse
mouse liver microsomes = test: Hepatic microsomal stability, mouse; assay type: in vitro ADME; settings: 1 μM
Summary of the method: as §1

[11] = system: human, mouse, rat, and dog liver microsomes; settings: 10 μM, LC/MS/MS
[12] = reversible incubation condition, 1 μM, 60 min
[13] = irreversible incubation condition, maximum metabolism, NADPH/No Inhibitor
[14] = reversible incubation condition, maximum metabolism, NADPH/No Inhibitor

Chain of CYP2D6 (P10635 whole entry): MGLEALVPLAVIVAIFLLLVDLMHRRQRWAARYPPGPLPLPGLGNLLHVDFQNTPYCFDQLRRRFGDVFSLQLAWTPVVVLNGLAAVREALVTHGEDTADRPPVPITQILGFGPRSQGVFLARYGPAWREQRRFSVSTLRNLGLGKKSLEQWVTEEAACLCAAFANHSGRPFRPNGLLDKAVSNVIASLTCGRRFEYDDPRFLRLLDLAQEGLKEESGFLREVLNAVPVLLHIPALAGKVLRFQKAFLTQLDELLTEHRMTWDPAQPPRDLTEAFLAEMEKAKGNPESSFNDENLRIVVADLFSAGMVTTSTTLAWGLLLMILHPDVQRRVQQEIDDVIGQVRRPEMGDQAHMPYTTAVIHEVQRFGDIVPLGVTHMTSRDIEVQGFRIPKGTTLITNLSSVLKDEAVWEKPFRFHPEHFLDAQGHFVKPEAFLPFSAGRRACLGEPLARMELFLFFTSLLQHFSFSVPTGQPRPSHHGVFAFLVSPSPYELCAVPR
Chain of CYP2C9 (P11712 whole entry): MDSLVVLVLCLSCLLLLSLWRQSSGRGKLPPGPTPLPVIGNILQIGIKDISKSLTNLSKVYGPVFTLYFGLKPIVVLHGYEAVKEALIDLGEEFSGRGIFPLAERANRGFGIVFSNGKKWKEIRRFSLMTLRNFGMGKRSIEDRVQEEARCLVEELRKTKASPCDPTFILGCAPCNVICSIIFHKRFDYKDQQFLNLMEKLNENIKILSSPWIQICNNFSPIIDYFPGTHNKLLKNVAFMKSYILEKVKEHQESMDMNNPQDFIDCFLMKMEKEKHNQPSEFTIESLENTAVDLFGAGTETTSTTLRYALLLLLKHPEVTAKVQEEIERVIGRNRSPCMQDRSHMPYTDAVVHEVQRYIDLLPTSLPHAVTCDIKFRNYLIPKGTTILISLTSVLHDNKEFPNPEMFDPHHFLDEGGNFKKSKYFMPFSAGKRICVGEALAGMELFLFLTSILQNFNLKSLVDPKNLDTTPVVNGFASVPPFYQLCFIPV
Chain of CYP3A4 (P08684 whole entry): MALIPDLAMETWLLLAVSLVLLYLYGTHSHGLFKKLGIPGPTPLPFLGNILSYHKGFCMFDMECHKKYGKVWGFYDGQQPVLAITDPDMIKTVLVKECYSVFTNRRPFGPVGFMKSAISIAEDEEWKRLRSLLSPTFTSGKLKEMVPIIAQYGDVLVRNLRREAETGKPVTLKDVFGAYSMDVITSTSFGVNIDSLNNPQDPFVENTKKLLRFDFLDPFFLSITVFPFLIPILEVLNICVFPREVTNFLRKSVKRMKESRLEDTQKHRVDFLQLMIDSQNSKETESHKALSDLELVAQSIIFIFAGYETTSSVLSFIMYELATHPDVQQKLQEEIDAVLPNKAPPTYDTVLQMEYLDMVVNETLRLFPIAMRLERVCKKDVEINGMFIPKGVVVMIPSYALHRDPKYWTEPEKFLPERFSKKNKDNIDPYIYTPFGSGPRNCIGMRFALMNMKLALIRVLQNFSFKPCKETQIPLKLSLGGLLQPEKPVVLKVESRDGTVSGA
Chain of CYP2C19 (Homo sapiens, UniProt P33261) (P33261 whole entry): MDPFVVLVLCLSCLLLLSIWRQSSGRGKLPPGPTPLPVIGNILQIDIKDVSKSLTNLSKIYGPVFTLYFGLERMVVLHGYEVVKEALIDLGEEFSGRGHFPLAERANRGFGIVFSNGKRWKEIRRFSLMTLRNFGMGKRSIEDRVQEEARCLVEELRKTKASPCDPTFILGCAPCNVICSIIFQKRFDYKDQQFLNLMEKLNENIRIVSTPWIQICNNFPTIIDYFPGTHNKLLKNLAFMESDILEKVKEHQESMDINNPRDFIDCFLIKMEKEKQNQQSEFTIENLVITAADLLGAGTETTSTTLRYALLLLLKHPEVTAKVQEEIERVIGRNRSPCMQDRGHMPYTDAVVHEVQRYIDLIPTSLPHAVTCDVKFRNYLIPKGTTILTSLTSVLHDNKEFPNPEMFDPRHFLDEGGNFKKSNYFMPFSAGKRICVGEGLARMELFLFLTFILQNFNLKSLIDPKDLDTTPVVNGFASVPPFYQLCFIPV

Cc1ccc(Nc2nc(-c3ccc(-c4ccccc4)cc3)cs2)nc1 [IND24]
Disappearance % (CYP1A2): 0 (−23) %
Disappearance % Δ (CYP1A2): 0%
Measured Conc. (CYP1A2; irreversible incubation condition, 1 μM, 60 min): 0.766 µM
Solubility Media (Media solubility): >250 µM
% remaining after a 60-min incubation (human liver microsomes [1]): 105%
t1/2 (human liver microsomes [1]; NADPH): > 1 h
Unbound (%) [2]: 26% and 25.7±4.93%
Unbound (%) (human plasma): 4.9% and 4.91±1.03%
CYP? (involvement of CYP3A4) (CYP3A4): Unlikely (unlikely for values <5)
Disappearance % (CYP3A4): 15%
Disappearance % Δ (CYP3A4): 0 (−15) %
Measured Conc. (CYP3A4; [12]): 0.557 µM
Unbound (%) [3]: 8% and 8.20±0.35%
CYP? (involvement of CYP2C9) (CYP2C9): Unlikely (unlikely for values <5)
Disappearance % (CYP2C9): 14%
Disappearance % Δ (CYP2C9): 0 (−14) %
Measured Conc. (CYP2C9; [12]): 0.566 µM
Solubility pH 7.4 [4]: <1 μM
CYP? (involvement of CYP2C19) (CYP2C19 [5]): Unlikely (unlikely for values <5)
Disappearance % Δ (CYP2C19 [5]): 0 (−18) %
Disappearance % (CYP2C19 [6]): 18%
Measured Conc. (CYP2C19 [6]; [12]): 0.537 µM
%F (absolute oral bioavailability) ([7]; PO 10 mg/kg vs IV 1 mg/kg, plasma): 40% and 40.3%
tmax ([7]; PO 10 mg/kg, brain): 4 h
AUClast ([7]; PO 10 mg/kg, brain): 29.1 ± 1.24 µM·h
Cmax ([7]; PO 10 mg/kg, brain): 2450 ± 740 nM
t1/2 ([7]; PO 10 mg/kg, plasma): 4.65 h
tmax ([7]; PO 10 mg/kg, plasma): 2 h
AUClast ([7]; PO 10 mg/kg, plasma): 11.2 ± 1.31 µM·h
Cmax ([7]; PO 10 mg/kg, plasma): 1660 ± 110 nM
CYP? (involvement of CYP2D6) (CYP2D6): Unlikely (unlikely for values <5)
Disappearance % (CYP2D6): 15%
Disappearance % Δ (CYP2D6): 0 (−15) %
Measured Conc. (CYP2D6; [12]): 0.555 µM
Unbound (%) (mouse plasma): 6.6% and 6.63±1.55%
% remaining after a 60-min incubation (rat liver microsomes): 90%
t1/2 (rat liver microsomes; NADPH): > 1 h
tmax [8]: 4.98 min
CL ([8]; female FVB mice): 15.3 mL/min/kg
Vss ([8]; female FVB mice): 2.46 L/kg
AUClast ([8]; mean ± SD, n = 2): 2.78 ± 1.09 µM·h
Cmax ([8]; mean ± SD, n = 2): 2490 ± 2650 nM
t1/2 ([8]; 1 mg/kg): 2.16 h
Metabolism in HLM incubations (human liver microsomes [9]; 1 μM, human liver microsomes): very little metabolism
Disappearance % (human liver microsomes [9]; [13]): 0 (−18) %
Disappearance % Δ (human liver microsomes [9]; [13]): 0%
Measured Conc. (human liver microsomes [9]; irreversible incubation condition, maximum metabolism, NADPH/No Inhibitor, 1 μM): 0.733 µM
Measured Conc. (human liver microsomes [9]; irreversible incubation condition, negative control, No NADPH/No Inhibitor, 1 μM): 0.622 µM
Disappearance % (human liver microsomes [9]; [14]): 0%
Disappearance % Δ (human liver microsomes [9]; [14]): 0%
Measured Conc. (human liver microsomes [9]; reversible incubation condition, maximum metabolism, NADPH/No Inhibitor, 1 μM): 0.655 µM
Disappearance % (human liver microsomes [9]; reversible incubation condition, negative control, No NADPH/No Inhibitor): 0%
Measured Conc. (human liver microsomes [9]; reversible incubation condition, negative control, No NADPH/No Inhibitor, 1 μM): 0.654 µM
EC50 [10]: 1.27 µM
EC50 ([10]; read-out: EC50, unbound compound): 0.325 µM
% remaining after a 60-min incubation (mouse liver microsomes): 89%
t1/2 (mouse liver microsomes; NADPH): > 1 h
Metabolites observed [11]: metabolites M1–M3 and M5 were observed in all of the microsomal assays while M4 was only observed in the dog liver microsomal incubation
